Assay results published in ChEMBL document CHEMBL1135575, “Synthesis and structure-activity relationships of 3-aryloxindoles: a new class of calcium-dependent, large conductance potassium (maxi-K) channel openers with neuroprotective properties” (J Med Chem, 2002).
“And” between values parts separate entries of the source, which are not always exact repeats. Equal values may be shown once.

Assays:
[1] = (§1) Effect on Maxi-K-Mediated outward current in Xenopus laevis oocytes expressing cloned mSlo maxi-K channels at 20 uM; type: functional, Oocyte
Method in brief: (§2)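 Two-electrode voltage clamp on Xenopus oocytes expressing cloned mSlo. Steps of 500–750 ms ran from a holding potential of -60 to +140 mV in 20 mV increments, without and with compound at 20 μM in the chamber. Each experiment ended with 10 min of 50 nM iberiotoxin, and that residual current was subtracted. The IbTx-sensitive current is given as % of drug-free control, from at least five oocytes.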

[2] = as §1; type: functional, Mus musculus, Oocyte; method in brief: as §2
[3] = Effect on Maxi-K mediated outward current in Xenopus laevis oocytes expressing cloned mSlo maxi-K channels at 20 uM; type: functional, Mus musculus, Oocyte; method in brief: as §2
Rattus norvegicus [4] = experiment: Neocortical infarct volume after IV administration (2 hr post-MCAO) in 9 rats by method A at the dose 10.0 mg/kg; Toxic at 10.0% reduction level; conditions: in vivo
Rattus norvegicus [5] = organism: Rattus norvegicus; experiment: Electrically stimulated [3H]-glutamate release in hippocampal slices; type: functional, Hippocampus
Method in brief: (§3)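 Hippocampal wedges (350 μm) from male Sprague–Dawley rats were washed in Krebs buffer with adenosine deaminase. They were loaded with 5 μCi [3H]-glutamate for 30 min at 37 °C, then superfused and collected as 5 min fractions. Release was evoked by field stimulation (35 mA, 10 Hz, 2 ms pulses, 1 min) at fractions 3 (S1) and 13 (S2). Compound was present from 30 min before S2. Data are S2/S1 ratios, analysed by ANOVA with Newman–Keuls.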

Rattus norvegicus [6] = experiment: Neocortical infarct volume after IV administration (2 hr post-MCAO) in 9 rats by method B at the dose 0.01 mg/kg
Rattus norvegicus [7] = experiment: Neocortical infarct volume after IV administration (2 hr post-MCAO) in 9 rats by method B at the dose 0.1 mg/kg; type: functional
Rattus norvegicus [8] = experiment: Neocortical infarct volume after intraperitoneal administration (2 hr post-MCAO) in 11 rats by method B at the dose level 20(mg/kg).; type: functional
Method in brief: (§4)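 Permanent left MCA occlusion in male SHR (240–350 g) under ketamine/xylazine, at 36–38 °C. Compound was given intraperitoneally 2 h after occlusion in 2% DMSO/98% propylene glycol. At 24 h, infarcts were stained with 3% TTC perfusion, slices were cut at 2 mm, and neocortical infarct volume was measured by planimetry. Results are given as mean (SE) and % reduction versus vehicle from the same study.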

Rattus norvegicus [9] = experiment: Neocortical infarct volume after intraperitoneal administration (2 hr post-MCAO) in 11 rats by method B at the dose level 10(mg/kg).; type: functional; method in brief: as §4
Rattus norvegicus [10] = experiment: Plasma level concentration after IV administration (4.6 mg/kg) in male rats at 0.25 hours; type: functional, organism-based
Method in brief: (§5)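 Male Sprague–Dawley rats (ca. 225 g) got a tail-vein bolus of 2 mL/kg. Three animals per group were killed by CO2 at 0.25 and 2 h. Whole brain and blood were taken. Brain homogenates and plasma were extracted with CH3CN and assayed by HPLC with UV detection at 290 nm. Plasma is given in μg/mL and brain in μg/g wet weight, as mean ± SD.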

Rattus norvegicus [11] = experiment: Plasma level concentration after IV administration (4.6 mg/kg) in male rats at 2 hours; type: functional, organism-based; method in brief: as §5
Rattus norvegicus [12] = experiment: Neocortical infarct volume after IV administration (2 hr post-MCAO) in 9 rats by method A at the dose 0.1 mg/kg; type: functional
Method in brief: (§6)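 Left MCA was permanently occluded by a subtemporal approach in male SHR (240–350 g) under ketamine/xylazine, with temperature kept at 36–38 °C. A single tail-vein bolus was given 2 h after occlusion, in vehicle of 2% DMSO and 98% propylene glycol. At 24 h the brain was perfused with 3% TTC, incubated 30 min at 37 °C and fixed. Neocortical infarct volume (mm3) was measured by planimetry of 2 mm slices and reported as mean (SE) and % reduction versus vehicle.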

Rattus norvegicus [13] = experiment: Brain level concentration after IV administration (4.6 mg/kg) in male rats at 2 hours; type: functional, organism-based; method in brief: as §5
Rattus norvegicus [14] = experiment: Brain level concentration after IV administration (4.6 mg/kg) in male rats at 0.25 hours; type: functional, organism-based; method in brief: as §5
Rattus norvegicus [15] = experiment: Neocortical infarct volume after intraperitoneal administration (2 hr post-MCAO) in 9 rats by method A at the dose 10 mg/kg
Rattus norvegicus [16] = experiment: Neocortical infarct volume after IV administration (2 hr post-MCAO) in 9 rats by method A at the dose 0.03 mg/kg; type: functional; method in brief: as §6
Rattus norvegicus [17] = experiment: Neocortical infarct volume after IV administration (2 hr post-MCAO) in 13 rats by method A at the dose 5.0 mg/kg; type: functional; method in brief: as §6
Rattus norvegicus [18] = experiment: Neocortical infarct volume after IV administration (2 hr post-MCAO) in 13 rats by method A at the dose 1.0 mg/kg; type: functional; method in brief: as §6
Rattus norvegicus [19] = organism: Rattus norvegicus; experiment: Electrically stimulated [3H]glutamate release in hippocampal slices; type: functional, Hippocampus; method in brief: as §3
Rattus norvegicus [20] = experiment: Neocortical infarct volume after IV administration (2 hr post-MCAO) in 13 rats by method A at the dose 10.0 mg/kg; type: functional; method in brief: as §6

SMILES	Increase [1]	other results
O=C1Nc2cc(C(F)(F)F)ccc2C1(O)c1cc(Br)ccc1O (configuration not stated)	89%	–
O=C1Nc2cc(C(F)(F)F)ccc2[C@@]1(O)c1cc(Cl)ccc1O	123%	–
Nc1cc(O)c(C2(O)C(=O)Nc3cc(C(F)(F)F)ccc32)cc1Cl (configuration not stated)	–	Increase [2]: 94%
COc1ccc(Cl)cc1[C@]1(O)C(=O)Nc2cc(C(F)(F)F)ccc21 (stereo in doubt; (+)-7c)	117%	–
O=C1Nc2cccc(C(F)(F)F)c2C1(O)c1cc(Cl)ccc1O (configuration not stated)	127%	–
O=C1Nc2cc(C(F)(F)F)ccc2C1(O)c1ccccc1 (configuration not stated)	87%	–
O=C1Nc2cc(Cl)cc(Cl)c2C1(O)c1cc(Cl)ccc1O (configuration not stated)	117%	–
COc1ccc(O)c(C2(O)C(=O)Nc3cc(C(F)(F)F)ccc32)c1 (configuration not stated)	81%	–
O=C1Nc2ccc([N+](=O)[O-])cc2C1(O)c1cc(Cl)ccc1O (configuration not stated)	78%	–
O=C1Nc2ccccc2C1c1cc(Cl)ccc1O (configuration not stated)	139%	–
CN1CCN(c2ccc(O)c(C3(O)C(=O)Nc4cc(C(F)(F)F)ccc43)c2)CC1 (configuration not stated)	91%	–
O=C1Nc2cc(C(F)(F)F)ccc2C1(O)c1cccc(Cl)c1O (configuration not stated)	116%	–
O=C1Nc2c(C(F)(F)F)cccc2C1(O)c1cc(Cl)ccc1O (configuration not stated)	122%	–
O=C1Nc2cc(C(F)(F)F)ccc2C1(O)c1ccccc1O (configuration not stated)	90%	–
O=C1Nc2cc(C(F)(F)F)ccc2C1(O)c1cc(-c2ccccc2)ccc1O (configuration not stated)	106%	–
O=C1Nc2cc(C(F)(F)F)ccc2C1(O)c1cc(F)ccc1O (configuration not stated)	97%	–
O=C1Nc2cc(C(F)(F)F)ccc2C1(O)c1cccc(Cl)c1 (configuration not stated)	97%	–
O=C1Nc2cc(C(F)(F)F)ccc2C1(O)c1cc(Cl)c(Cl)cc1O (configuration not stated)	107%	–
O=C1Nc2cc(C(F)(F)F)ccc2C1(O)c1cc(Cl)cc(I)c1O (configuration not stated)	124%	–
COc1ccc(Cl)cc1[C@]1(O)C(=O)Nc2cc(C(F)(F)F)ccc21 (stereo in doubt; (-)-7c)	116%	–
O=C1Nc2ccc(C(F)(F)F)cc2C1(O)c1cc(Cl)ccc1O (configuration not stated)	108%	–

SMILES	Increase [1]	other results
Cc1ccc(O)c(C2(O)C(=O)Nc3cc(C(F)(F)F)ccc32)c1 (configuration not stated)	106%	–
O=C1Nc2cc(C(F)(F)F)cc(C(F)(F)F)c2C1(O)c1cc(Cl)ccc1O (configuration not stated)	127%	–
O=C1Nc2cc(C(F)(F)F)ccc2C1(O)c1ccc(C(F)(F)F)cc1O (configuration not stated)	108%	–
O=c1[nH]c2cc(C(F)(F)F)ccc2n1-c1cc(Cl)ccc1O	132%	–
Nc1ccc(C2(O)C(=O)Nc3cc(C(F)(F)F)ccc32)c(O)c1 (configuration not stated)	–	Increase [2]: 92%
Cc1ccc2c(c1)C(O)(c1cc(Cl)ccc1O)C(=O)N2 (configuration not stated)	100%	–
O=C1Nc2cc(C(F)(F)F)ccc2C1(O)c1cc(C(F)(F)F)ccc1O (configuration not stated)	130%	–
COc1ccc(Cl)cc1C1(O)C(=O)Nc2ccc(C(F)(F)F)cc21 (configuration not stated)	–	Increase [3]: 109%
O=C1Nc2cc(C(F)(F)F)ccc2C1(O)c1cc(Cl)ccc1O (single isomer, unassigned; (-))	141%	–
O=C1Nc2cc(C(F)(F)F)ccc2C1(O)c1c(O)ccc2ccccc12 (configuration not stated)	116%	–
O=C1Nc2cc(C(F)(F)F)ccc2C1(O)c1ccc(Cl)cc1O (configuration not stated)	93%	–
O=C1Nc2cc(C(F)(F)F)ccc2C1(O)c1cc(Cl)cc(Cl)c1O (configuration not stated)	108%	–
O=C1Nc2ccc(F)cc2C1(O)c1cc(Cl)ccc1O (configuration not stated)	106%	–
COc1ccc(Cl)cc1C1C(=O)Nc2cc(C(F)(F)F)ccc21 (configuration not stated)	110%	–
O=C1Nc2cc(C(F)(F)F)ccc2C1c1cc(Cl)ccc1O (racemic)	–	Toxic (Rattus norvegicus [4]): Toxic; Control (Rattus norvegicus [5]): 71%; Increase (Rattus norvegicus [6]): -7%; Reduction (Rattus norvegicus [7]): 4% and 12%; Reduction (Rattus norvegicus [8]): 9%; Reduction (Rattus norvegicus [9]): 24%; Concentration (Rattus norvegicus [10]): 3.3 µg/mL; Concentration (Rattus norvegicus [11]): 0.28 µg/mL; Reduction (Rattus norvegicus [12]; 0.1 mg/kg): 9% and 0% and 6%; Concentration (Rattus norvegicus [13]): 0.23 µg/g; Increase [2]: 164%; Concentration (Rattus norvegicus [14]): 2.4 µg/g; Reduction (Rattus norvegicus [15]): 26%; Reduction (Rattus norvegicus [16]): 18%
O=C1Nc2ccccc2C1(O)c1cc(Cl)ccc1O (configuration not stated)	95%	–
COc1ccc(Cl)cc1C1(O)C(=O)Nc2cc(C(F)(F)F)ccc21 (racemic)	120%	–
O=C1Nc2cc(C(F)(F)F)ccc2C1(O)c1cc(Cl)ccc1O (racemic) [listing 1 of 2 here]	–	Concentration (Rattus norvegicus [10]): 1.2 µg/mL; Concentration (Rattus norvegicus [11]): 0.231 µg/mL; Concentration (Rattus norvegicus [13]): 0.87 µg/g; Concentration (Rattus norvegicus [14]): 1.34 µg/g
O=C1Nc2cc(C(F)(F)F)ccc2C1(O)c1cc(Cl)ccc1O (racemic) [listing 2 of 2 here]	131%	Reduction (Rattus norvegicus [17]): 10%; Reduction (Rattus norvegicus [18]): 10%; Control (Rattus norvegicus [19]): 89% and 93%; Reduction (Rattus norvegicus [12]): 4%; Reduction (Rattus norvegicus [20]): 4%
O=C1Nc2cc(C(F)(F)F)ccc2C1(O)c1cc(I)ccc1O (configuration not stated)	107%	–
